pEC50: −log10 of the molar value. Active and inactive are the calls of the source. The calls are words filed in the database; no cut-off is given here.
Legend:
Human alphaherpesvirus 1 [1] = assay: Antiviral activity against HSV1 in african green monkey Vero cells assessed as viral inactivation after 1 hr at 37 degC; assay type: functional, organism-based; conditions: Human alphaherpesvirus 1, Vero
Summary of the method: (§1)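 hrR3 virions (1×10^6–6×10^6 PFU/ml) in serum-free DMEM incubated with peptide 1 h at 37°C. Free peptide removed by 1,000-fold dilution or by pelleting at 14,000 × g. Infectivity then titrated on Vero cells in triplicate by lysate β-galactosidase or X-Gal staining. EC50 from dose-response curves.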

Human alphaherpesvirus 1 [2] = assay: Antiviral activity against HSV1 in african green monkey Vero cells assessed as resistance to viral infection after 1 hr at 37 degC; assay type: functional, organism-based; conditions: Human alphaherpesvirus 1, Vero
Summary of the method: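 Vero monolayers exposed to peptide 1 h at 37°C, rinsed three times, infected with hrR3 (MOI 0.01) 1 h at 37°C without peptide. pH 3 citrate inactivates extracellular virus; lysate β-galactosidase (CPR-Gal, 570 nm) read 6 h later. EC50 from dose-response, triplicates per concentration.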

Human alphaherpesvirus 2 [3] = assay: Antiviral activity against HSV2 333 assessed by plaque reduction assay; assay type: functional, organism-based
Summary of the method: (§2)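 Plaque reduction on Vero monolayers with HSV-2 strain 333, 150 PFU/well adsorbed 1 h at 4°C. Peptide added at 4°C, shift to 37°C 10 min later; alternatively cells pretreated 1 h at 4°C with peptide and rinsed before virus. Extracellular virus inactivated; 2% methylcellulose overlay for 2.5 days; crystal violet plaque counts.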

Human alphaherpesvirus 1 [4] = assay: Inhibition of HSV1 entry in african green monkey Vero cells assessed as beta-galactosidase activity for 1 hr at 37 degC; assay type: functional, organism-based; conditions: Human alphaherpesvirus 1, Vero
Summary of the method: (§3)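 HSV-1 hrR3 (MOI 0.02–0.03) adsorbed to precooled Vero cells 1 h at 4°C and rinsed. Peptide added at 4°C, shifted to 37°C for 1 h of entry. Peptide rinsed off; pH 3 citrate 60 s. Lysis at 6 h, initial β-galactosidase rate (CPR-Gal, 570 nm) relative to mock, minus cycloheximide background; triplicates.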

Vero = assay: Cytotoxicity against african green monkey Vero cells by trypan blue exclusion assay; assay type: cell-based; conditions: chlorocebus sabaeus
Summary of the method: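 Viability by trypan blue exclusion in Vero cells after peptide exposure.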

Human alphaherpesvirus 1 [5] = assay: Antiviral activity against HSV1 hrR3S infected african green monkey Vero cells assessed as inhibition of viral cell-cell spread at 100 uM; assay type: functional, organism-based
Summary of the method: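 Vero cells infected with syncytial hrR3S (MOI 0.02–0.05) for 1–2 h at 37°C, then held up to 24 h at 37°C with 50-fold diluted neutralizing anti-HSV-1 antibody ± peptide. Syncytia viewed by X-Gal staining; fusion quantified as initial rate of lysate β-galactosidase.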

Human alphaherpesvirus 2 [6] = assay: Antiviral activity against HSV2 333 pretreated for 1 hr before viral infection at 4 degC by plaque reduction assay; assay type: functional, organism-based; summary of the method: as §2
Human alphaherpesvirus 1 [7] = assay: Inactivation of HSV1 in african green monkey Vero cells assessed as beta-galactosidase activity upto 200 uM at 37 degC; assay type: functional, organism-based; summary of the method: as §1
Human alphaherpesvirus 1 [8] = assay: Antiviral activity against HSV1 assessed as Inhibition of VP16 nuclear translocation in african green monkey Vero cells at 300 uM after 1 hr at 37 degC; assay type: functional; design: scale not given: the % may be the effect or the level left
Summary of the method: (§4)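 Vero cells on poly-L-lysine coverslips; HSV-1 adsorbed 80 min at 4°C (MOI 10). Peptide at 50 μM present for the last 20 min of adsorption and through the 1 h 37°C entry period, or virus pretreated with 300 μM for 1 h at 37°C and then diluted. Cells fixed, anti-VP16 immunofluorescence, 50 cells per group scored for nuclear VP16.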

Human alphaherpesvirus 1 [9] = assay: Antiviral activity against HSV1 assessed as Inhibition of VP16 nuclear translocation in african green monkey Vero cells at 50 uM after 1 hr at 4 degC; assay type: functional; design: scale not given: the % may be the effect or the level left; summary of the method: as §4
Human alphaherpesvirus 1 [10] = assay: Inhibition of HSV1 attachment in african green monkey Vero cells at 100 uM at 37 degC; assay type: functional; conditions: Human alphaherpesvirus 1, Vero
Human alphaherpesvirus 1 [11] = assay: Inhibition of HSV1 hrR3S syncytium formation in african green monkey Vero cells assessed as reduction of beta-galactosidase activity at 100 uM; assay type: functional; design: scale not given: the % may be the effect or the level left
Summary of the method: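 Confluent Vero (2.0 × 10^5 cells/well) infected with syncytial hrR3S (MOI 0.02 to 0.05) 1 to 2 h at 37°C, rinsed, then held up to 24 h at 37°C in carbonate-buffered serum DMEM with neutralizing anti-HSV-1 antibody (50-fold dilution) ± peptide. Fusion read as initial β-galactosidase rate in NP-40 lysates with CPR-Gal at 570 nm.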

Human alphaherpesvirus 1 [12] = assay: Inhibition of HSV1 entry in african green monkey Vero cells assessed as beta-galactosidase activity relative to control […]; assay type: functional, organism-based; conditions: Human alphaherpesvirus 1, Vero; summary of the method: as §3
Human alphaherpesvirus 2 [13] = assay: Antiviral activity against HSV2 333 assessed as resistance against viral infection; assay type: functional, organism-based
Human alphaherpesvirus 1 [14] = assay: Inhibition of HSV1 entry in african green monkey Vero cells assessed as beta-galactosidase activity at 30 uM at 33 degC after 40 mins; assay type: functional, organism-based
Summary of the method: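 Vero cells on strip-well plates with hrR3 adsorbed 1 h at 4°C; entry started by floating the plate at 33°C. Peptide added just before the shift or 35 min after, returning to 33°C at 40 min. At set times, external virus inactivated with pH 3 citrate. Lysed 6 h later; β-galactosidase initial rate read against mock-treated controls, triplicate.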

| SMILES | pEC50 (Human alphaherpesvirus 1 [1]) | pEC50 (Human alphaherpesvirus 1 [2]) | pEC50 (Human alphaherpesvirus 1 [4]) | Activity (Vero) | also measured |
| --- | --- | --- | --- | --- | --- |
| N=C(N)NCCC[C@@H](NC(=O)CN)C(=O)N[C@H](CCCCN)C(=O)N[C@H](CCCCN)C(=O)N[C@H](CCCNC(=N)N)C(=O)N[C@H](CCCNC(=N)N)C(=O)N[C@H](CCC(N)=O)C(=O)N[C@H](CCCNC(=N)N)C(=O)N[C@H](CCCNC(=N)N)C(=O)N[C@H](CCCNC(=N)N)C(=O)N[C@H](CS)C(=O)O | 3.82 | 5.27 | 5.60 | Non-toxic | pEC50 (Human alphaherpesvirus 2 [3]): 5.89; Activity (Human alphaherpesvirus 1 [5]): Active; pEC50 (Human alphaherpesvirus 2 [6]): 5.11 |
| N=C(N)NCCC[C@H](NC(=O)CN)C(=O)N[C@@H](CCCCN)C(=O)N[C@@H](CCCCN)C(=O)N[C@@H](CCCNC(=N)N)C(=O)N[C@@H](CCCNC(=N)N)C(=O)N[C@@H](CCC(N)=O)C(=O)N[C@@H](CCCNC(=N)N)C(=O)N[C@@H](CCCNC(=N)N)C(=O)N[C@@H](CCCNC(=N)N)C(=O)N[C@@H](CS)C(=O)O | 4.02 | 5.48 | 5.51 | Non-toxic | Activity (Human alphaherpesvirus 1 [7]): Active; Activity (Human alphaherpesvirus 1 [8]): 2.5%; Activity (Human alphaherpesvirus 1 [9]): 6% |
| N=C(N)NCCC[C@@H](NC(=O)CNC(=O)CCCCCNC(=O)CCCC[C@@H]1SC[C@@H]2NC(=O)N[C@@H]21)C(=O)N[C@H](CCCCN)C(=O)N[C@H](CCCCN)C(=O)N[C@H](CCCNC(=N)N)C(=O)N[C@H](CCCNC(=N)N)C(=O)N[C@H](CCC(N)=O)C(=O)N[C@H](CCCNC(=N)N)C(=O)N[C@H](CCCNC(=N)N)C(=O)N[C@H](CCCNC(=N)N)C(=O)N[C@H](CS)C(=O)O | – | – | 5.68 | Non-toxic | inhibition at 100 µM (Human alphaherpesvirus 1 [10]): 25%; Activity (Human alphaherpesvirus 1 [11]): 93% |
| N=C(N)NCCC[C@@H](NC(=O)CN)C(=O)N[C@H](CCCCN)C(=O)N[C@H](CCCCN)C(=O)N[C@H](CCCNC(=N)N)C(=O)N[C@H](CCCNC(=N)N)C(=O)N[C@H](CCC(N)=O)C(=O)N[C@H](CCCNC(=N)N)C(=O)N[C@H](CCCNC(=N)N)C(=O)N[C@H](CCCNC(=N)N)C(=O)N[C@H](CS)C(N)=O | 3.70 | 5.96 | 6.05 | Non-toxic | pEC50 (Human alphaherpesvirus 2 [3]): 5.60; pEC50 (Human alphaherpesvirus 1 [12]): 6.52; pEC50 (Human alphaherpesvirus 2 [13]): 4.09 |
| CCCC[C@H](NC(=O)[C@H](CCCC)NC(=O)[C@H](CCC(N)=O)NC(=O)[C@H](CCCNC(=N)N)NC(=O)[C@H](CCCNC(=N)N)NC(=O)[C@H](CCCCN)NC(=O)[C@H](CCCCN)NC(=O)[C@H](CCCNC(=N)N)NC(=O)CN)C(=O)N[C@@H](CCCNC(=N)N)C(=O)N[C@@H](CS)C(=O)O | 3.05 | 3.64 | 4.32 | Non-toxic | – |
| N=C(N)NCCC[C@H](NC(=O)[C@H](CCCNC(=N)N)NC(=O)[C@H](CCCNC(=N)N)NC(=O)[C@H](CCC(N)=O)NC(=O)[C@H](CCCNC(=N)N)NC(=O)[C@H](CCCNC(=N)N)NC(=O)[C@H](CCCCN)NC(=O)[C@H](CCCCN)NC(=O)[C@H](CCCNC(=N)N)NC(=O)CN)C(N)=O | < 2.92 | < 2.92 | 6.00 | Non-toxic | pEC50 (Human alphaherpesvirus 1 [12]): 6.52 |
| CCCC[C@H](NC(=O)[C@H](CCCNC(=N)N)NC(=O)CN)C(=O)N[C@@H](CCCC)C(=O)N[C@@H](CCCNC(=N)N)C(=O)N[C@@H](CCCNC(=N)N)C(=O)N[C@@H](CCC(N)=O)C(=O)N[C@@H](CCCNC(=N)N)C(=O)N[C@@H](CCCNC(=N)N)C(=O)N[C@@H](CCCNC(=N)N)C(=O)N[C@@H](CS)C(N)=O | 3.94 | 4.04 | 5.02 | Non-toxic | Activity (Human alphaherpesvirus 1 [14]): Active |
| N=C(N)NCCC[C@H](NC(=O)CNC(=O)CCCCCNC(=O)CCCC[C@@H]1SC[C@@H]2NC(=O)N[C@@H]21)C(=O)N[C@@H](CCCCN)C(=O)N[C@@H](CCCCN)C(=O)N[C@@H](CCCNC(=N)N)C(=O)N[C@@H](CCCNC(=N)N)C(=O)N[C@@H](CCC(N)=O)C(=O)N[C@@H](CCCNC(=N)N)C(=O)N[C@@H](CCCNC(=N)N)C(=O)N[C@@H](CCCNC(=N)N)C(=O)N[C@@H](CS)C(N)=O | – | – | 5.24 | Non-toxic | – |
| N=C(N)NCCC[C@@H](NC(=O)CN)C(=O)N[C@H](CCCCN)C(=O)N[C@H](CCCCN)C(=O)N[C@H](CCCNC(=N)N)C(=O)N[C@H](CCCNC(=N)N)C(=O)N[C@H](CCC(N)=O)C(=O)N[C@H](CCCNC(=N)N)C(=O)N[C@H](CCCNC(=N)N)C(=O)N[C@H](CCCNC(=N)N)C(=O)N1CCC[C@@H]1C(N)=O | 2.98 | < 2.92 | 6.15 | Non-toxic | pEC50 (Human alphaherpesvirus 1 [12]): 6.52 |
| N=C(N)NCCC[C@H](NC(=O)CN)C(=O)N[C@@H](CCCCN)C(=O)N[C@@H](CCCCN)C(=O)N[C@@H](CCCNC(=N)N)C(=O)N[C@@H](CCCNC(=N)N)C(=O)N[C@@H](CCC(N)=O)C(=O)N[C@@H](CCCNC(=N)N)C(=O)N[C@@H](CCCNC(=N)N)C(=O)N[C@@H](CCCNC(=N)N)C(=O)N[C@@H](CS)C(N)=O | 3.41 | 5.41 | 6.05 | Non-toxic | – |
| CCCC[C@H](NC(=O)[C@H](CCCC)NC(=O)[C@H](CCC(N)=O)NC(=O)[C@H](CCCNC(=N)N)NC(=O)[C@H](CCCNC(=N)N)NC(=O)[C@H](CCCCN)NC(=O)[C@H](CCCCN)NC(=O)[C@H](CCCNC(=N)N)NC(=O)CNC(=O)CCCCCNC(=O)CCCC[C@@H]1SC[C@@H]2NC(=O)N[C@@H]21)C(=O)N[C@@H](CCCNC(=N)N)C(=O)N[C@@H](CS)C(=O)O | – | – | 4.43 | Non-toxic | – |
| N=C(N)NCCC[C@@H](NC(=O)CN)C(=O)N[C@H](CCCCN)C(=O)N[C@H](CCCCN)C(=O)N[C@H](CCCNC(=N)N)C(=O)N[C@H](CCCNC(=N)N)C(=O)N[C@H](CCC(N)=O)C(=O)N[C@H](CCCNC(=N)N)C(=O)N[C@H](CCCNC(=N)N)C(=O)N[C@H](CCCNC(=N)N)C(=O)N[C@H](CSSC[C@@H](NC(=O)[C@@H](CCCNC(=N)N)NC(=O)[C@@H](CCCNC(=N)N)NC(=O)[C@@H](CCCNC(=N)N)NC(=O)[C@@H](CCC(N)=O)NC(=O)[C@@H](CCCNC(=N)N)NC(=O)[C@@H](CCCNC(=N)N)NC(=O)[C@@H](CCCCN)NC(=O)[C@@H](CCCCN)NC(=O)[C@@H](CCCNC(=N)N)NC(=O)CN)C(N)=O)C(N)=O | 4.47 | 6.40 | 6.22 | Non-toxic | – |
